Reference: publication PMC7607594 (BMJ Open Diabetes Research & Care, 2020)

Columns and labels:
[1] = target: T1, GLP-1r (Sus scrofa, UniProt A0ACM8QMX0); assay: GLP-1r PET imaging with compartmental kinetic analysis; format: in vivo, Yucatan mini-pigs; conditions: 2-tissue compartment model, mean±SEM
T1 sequence (A0ACM8QMX0 24-463): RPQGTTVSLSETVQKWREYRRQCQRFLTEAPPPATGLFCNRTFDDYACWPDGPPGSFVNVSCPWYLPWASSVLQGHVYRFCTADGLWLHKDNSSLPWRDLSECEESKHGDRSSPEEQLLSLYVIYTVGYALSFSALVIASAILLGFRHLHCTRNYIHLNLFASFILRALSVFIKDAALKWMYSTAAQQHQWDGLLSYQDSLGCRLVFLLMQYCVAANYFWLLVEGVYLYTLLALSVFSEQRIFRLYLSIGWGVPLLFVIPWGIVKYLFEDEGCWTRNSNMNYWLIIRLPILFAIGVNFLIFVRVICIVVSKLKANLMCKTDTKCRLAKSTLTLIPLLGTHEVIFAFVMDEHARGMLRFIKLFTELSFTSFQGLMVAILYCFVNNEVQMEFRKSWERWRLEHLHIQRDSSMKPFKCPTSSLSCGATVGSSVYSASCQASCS
Summary of the method: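 Adult Yucatan mini-pigs, lean or obese, anesthetized; a 68Ga-labeled GLP-1r agonist radiotracer at 0.2 MBq/kg was given IV over 30 s. A dynamic abdominal PET-CT scan ran for 60 min in 30 frames, either fasted or at euglycemic–hyperinsulinemic clamp plateau (insulin 120 mU kg−1 h−1, 20% glucose). Arterial input came from an external arteriovenous loop gamma detector. Vs came from a 2-tissue compartment fit. Mean±SEM, unpaired t-test.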

[2] = ^68Ga-DOTA PET imaging of visceral blood flow; format: in vivo, Yucatan mini-pigs; conditions: for K1 (unidirectional transfer rate from blood to tissue): 1-tissue compartment model, mean±SEM
Summary of the method: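 Visceral perfusion was measured in anesthetized lean and obese Yucatan mini-pigs during the same session, after GLP-1r imaging. 68Ga-DOTA at 1.2 MBq/kg was given IV over 10 s, followed by a dynamic PET of 10 min in 46 frames. Arterial input came from an arteriovenous loop. Images were partial-volume corrected. K1 came from a one-tissue compartment fit. Mean±SEM, unpaired t-test.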

## [^68Ga]Ga-DO3A-VS-Cys40-exendin-4
[1]; duodenum, lean, fasted
  GLP-1r binding potential (Vs, distribution volume of specific binding): 3.02±0.20 mL/ccm
[1]; duodenum, lean, insulin (clamp plateau)
  GLP-1r binding potential (Vs, distribution volume of specific binding): 2.62±0.17 mL/ccm
[1]; duodenum, obese, fasted
  GLP-1r binding potential (Vs, distribution volume of specific binding): 2.87±0.29 mL/ccm
[1]; duodenum, obese, insulin (clamp plateau)
  GLP-1r binding potential (Vs, distribution volume of specific binding): 2.88±0.25 mL/ccm
[1]; pancreas, obese, fasted
  GLP-1r binding potential (Vs, distribution volume of specific binding): 1.49±0.47 mL/ccm
[1]; subcutaneous fat, lean, fasted
  GLP-1r binding potential (Vs, distribution volume of specific binding): 0.13±0.02 mL/ccm
[1]; subcutaneous fat, obese, fasted
  GLP-1r binding potential (Vs, distribution volume of specific binding): 0.06±0.02 mL/ccm
[1]; visceral fat, lean, fasted
  GLP-1r binding potential (Vs, distribution volume of specific binding): 0.44±0.13 mL/ccm
[1]; visceral fat, obese, fasted
  GLP-1r binding potential (Vs, distribution volume of specific binding): 0.13±0.02 mL/ccm

## ^68Ga-DOTA
[2]; duodenum, lean
  K1 (unidirectional transfer rate from blood to tissue): 0.14±0.02 mL ccm^−1 min^−1
[2]; pancreas, obese
  K1 (unidirectional transfer rate from blood to tissue): 0.14±0.05 mL ccm^−1 min^−1
[2]; pancreatic level, obese versus lean animals
  reduction of K1 for the flow-coded images: about 90%
[2]; subcutaneous fat, lean
  K1 (unidirectional transfer rate from blood to tissue): 0.08±0.03 mL ccm^−1 min^−1
[2]; subcutaneous fat, obese
  K1 (unidirectional transfer rate from blood to tissue): 0.01±0.01 mL ccm^−1 min^−1
[2]; visceral fat, lean
  K1 (unidirectional transfer rate from blood to tissue): 0.02±0.01 mL ccm^−1 min^−1
[2]; visceral fat, obese
  K1 (unidirectional transfer rate from blood to tissue): 0.03±0.01 mL ccm^−1 min^−1
